Each block holds one compound with its values, some of them ahead of it. Where a SMILES comes first, the peptide text is derived from it. [ ]: non-standard residue; d: D form. pS = N[C@@H](COP(=O)(O)O)C(=O)O
Legend:
14-3-3σ [1] = biological target: T1, 14-3-3σ (Homo sapiens, UniProt P31947); assay: AEDANS fluorescence titration of pHSPB6AEDANS by 14-3-3σ; format: binding; details: excitation at 336 nm, 4.2 µM pHSPB6AEDANS, 30°C
T1 sequence (P31947 1-231): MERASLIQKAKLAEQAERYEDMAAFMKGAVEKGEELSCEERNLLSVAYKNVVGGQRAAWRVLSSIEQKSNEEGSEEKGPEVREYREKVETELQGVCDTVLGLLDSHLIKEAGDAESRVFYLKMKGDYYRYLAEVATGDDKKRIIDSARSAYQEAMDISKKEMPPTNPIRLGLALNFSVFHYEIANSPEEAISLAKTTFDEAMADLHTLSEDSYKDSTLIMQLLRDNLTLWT
Outline: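 Full-length HSPB6 was phosphorylated at Ser16 by PKA in vitro and moved into 20 mM HEPES pH 7.5 with 100 mM NaCl. It was reduced with 20 mM DTT for 20 min at room temperature, desalted, then labelled with a 6-fold molar excess of 1,5-I-AEDANS (1 h room temperature, then overnight at 4 °C), reaching 90% labelling. Human 14-3-3σ(1-231) was added stepwise with 5 min equilibration at 30 °C. Excitation was 336 nm and emission was read at 488 nm. Curves were buffer-corrected and fitted to a quadratic equation.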

14-3-3σ [2] = biological target: T1, 14-3-3σ; assay: Fluorescence competition titration; format: binding; details: equimolar concentration and 7-fold excess of phosphopeptide; 30°C
14-3-3 dimer = assay: Affinity of pHSPB6 dimer to the 14-3-3 dimer; format: binding, human; details: Discussion
14-3-3ζ = details: ref Sluchanko et al., 2011; cited from earlier work
14-3-3 = details: in vitro; ref Sudnitsyna et al., 2012; cited from earlier work
14-3-3γ = biological target: T2, 14-3-3γ (Homo sapiens, UniProt P61981); assay: Isothermal titration calorimetry; format: binding; details: 30 °C, pH 7.6
T2 sequence (P61981 1-247): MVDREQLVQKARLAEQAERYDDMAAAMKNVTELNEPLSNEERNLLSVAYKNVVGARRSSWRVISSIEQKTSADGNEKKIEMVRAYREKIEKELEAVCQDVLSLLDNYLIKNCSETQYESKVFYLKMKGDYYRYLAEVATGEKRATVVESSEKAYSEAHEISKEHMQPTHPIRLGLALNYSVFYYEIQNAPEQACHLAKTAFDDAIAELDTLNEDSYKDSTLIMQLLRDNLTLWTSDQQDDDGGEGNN
Outline: (§1)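 ITC was run at 30 °C in 20 mM Tris-HCl pH 7.6 with 150 mM NaCl, 0.1 mM EDTA and 2 mM β-mercaptoethanol. 2 μl aliquots of 14-3-3 were injected into a 0.2 ml cell holding the test phosphopeptide: 44 μM peptide titrated with 0.5 mM full-length human 14-3-3γ, or 100 μM peptide titrated with 1 mM 14-3-3σ. Heat of dilution was subtracted before curve fitting. There were at least three repeats with varied concentrations.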

14-3-3σ [3] = biological target: T1, 14-3-3σ; assay: Isothermal titration calorimetry; format: binding; details: 30 °C, pH 7.6
Outline: as §1

fluorescence peak shift upon titration with 14-3-3σ (14-3-3σ [1]): shifted from 486 to 479 nm
Compound: pHSPB6^AEDANS: phosphorylated full-length HSPB6 stoichiometrically labeled at its unique Cys46 residue with 1,5-I-AEDANS
14-3-3σ/pHSPB6AEDANS interaction in the presence of phosphopeptide (14-3-3σ [2]): resulted in a saturable curve (Fig.2b), suggestive of a retained 14-3-3σ/pHSPB6^AEDANS interaction

Compound: pHSPB6: phosphorylated small heat shock protein HSPB6 (HSP20)
apparent affinity to the 14-3-3 dimer (14-3-3 dimer): submicromolar apparent affinity
affinity to 14-3-3ζ (14-3-3ζ): micromolar affinity

Compound: phosphocofilin: phosphocofilin, 14-3-3 complex partner
direct 14-3-3/phosphocofilin interaction (14-3-3): could not be confirmed in vitro

stoichiometry of binding (ITC) (14-3-3γ): one peptide per 14-3-3 subunit
stoichiometry of binding (ITC) (14-3-3σ [3]): one peptide per 14-3-3 subunit
Compound: CC(C)C[C@H](NC(=O)CNC(=O)[C@@H]1CCCN1C(=O)[C@H](CC(C)C)NC(=O)[C@@H]1CCCN1C(=O)[C@H](C)NC(=O)[C@H](COP(=O)(O)O)NC(=O)[C@H](C)NC(=O)[C@H](CCCNC(=N)N)NC(=O)[C@H](CCCNC(=N)N)NC(=O)[C@H](CC(C)C)NC(=O)[C@@H](N)Cc1c[nH]c2ccccc12)C(=O)N[C@@H](CCCCN)C(=O)O [phosphopeptide 11-23] (H-WLRRA[pS]APLPGLK-OH)
